Reference: the M2OR odorant receptor database

How the values were obtained:
Settings in all cases: stereoisomer not certain
OR10A3 (Homo sapiens) = biological target: T1, OR10A3 (Homo sapiens) (UniProt P58181)
T1 sequence (whole entry): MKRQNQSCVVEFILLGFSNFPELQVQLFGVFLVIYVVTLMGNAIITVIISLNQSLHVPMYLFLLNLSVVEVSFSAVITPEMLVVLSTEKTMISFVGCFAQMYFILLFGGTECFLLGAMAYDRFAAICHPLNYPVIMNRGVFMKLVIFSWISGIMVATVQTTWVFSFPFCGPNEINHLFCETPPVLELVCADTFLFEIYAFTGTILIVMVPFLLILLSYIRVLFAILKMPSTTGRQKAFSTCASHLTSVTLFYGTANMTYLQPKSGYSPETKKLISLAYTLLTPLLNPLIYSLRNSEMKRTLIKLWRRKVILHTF
Outline: (§1)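 Transient luciferase assays in mammalian cell lines were common, though methods varied by source. The values come from published papers and their supplementary material, with extra details from the original authors when needed. Responsive refers to a measured signal the original authors judged statistically different from baseline, and non-responsive (inactive) to the remainder.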

OR10A4 (Homo sapiens) = biological target: T2, OR10A4 (Homo sapiens) (UniProt Q9H209)
T2 sequence (whole entry): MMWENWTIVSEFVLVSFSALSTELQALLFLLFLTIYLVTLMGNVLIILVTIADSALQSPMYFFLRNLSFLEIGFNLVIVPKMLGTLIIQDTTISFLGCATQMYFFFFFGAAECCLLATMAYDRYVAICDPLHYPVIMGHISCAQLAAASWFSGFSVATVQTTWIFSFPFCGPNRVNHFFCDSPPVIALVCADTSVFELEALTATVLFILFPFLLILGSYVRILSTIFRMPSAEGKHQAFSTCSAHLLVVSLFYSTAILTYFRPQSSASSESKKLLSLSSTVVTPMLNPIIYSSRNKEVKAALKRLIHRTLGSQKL
Outline: as §1

OR10A5 (Homo sapiens) = biological target: T3, OR10A5 (Homo sapiens) (UniProt Q9H207)
T3 sequence (whole entry): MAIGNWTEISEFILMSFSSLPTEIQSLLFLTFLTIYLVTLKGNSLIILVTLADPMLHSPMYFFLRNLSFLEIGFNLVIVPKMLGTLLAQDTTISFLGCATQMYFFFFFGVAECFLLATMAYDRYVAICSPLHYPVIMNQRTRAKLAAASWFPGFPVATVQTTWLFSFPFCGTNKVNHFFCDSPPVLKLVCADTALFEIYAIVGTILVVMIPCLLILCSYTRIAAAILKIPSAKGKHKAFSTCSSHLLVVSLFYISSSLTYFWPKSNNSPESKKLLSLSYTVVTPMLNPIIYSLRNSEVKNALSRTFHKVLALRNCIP
Outline: as §1

OR10A6 (Homo sapiens) = biological target: T4, OR10A6 (Homo sapiens) (UniProt Q8NH74)
T4 sequence (whole entry): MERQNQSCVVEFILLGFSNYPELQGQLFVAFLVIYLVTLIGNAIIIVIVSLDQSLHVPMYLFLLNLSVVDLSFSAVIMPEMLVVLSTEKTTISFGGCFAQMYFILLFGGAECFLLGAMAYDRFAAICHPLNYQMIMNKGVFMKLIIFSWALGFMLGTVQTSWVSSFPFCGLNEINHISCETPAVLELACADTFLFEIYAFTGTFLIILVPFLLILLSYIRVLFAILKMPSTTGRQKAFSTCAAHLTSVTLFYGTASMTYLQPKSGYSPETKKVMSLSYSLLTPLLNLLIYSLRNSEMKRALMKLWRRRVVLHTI
Outline: as §1

OR10A7 (Homo sapiens) = biological target: T5, OR10A7 (Homo sapiens) (UniProt Q8NGE5)
T5 sequence (whole entry): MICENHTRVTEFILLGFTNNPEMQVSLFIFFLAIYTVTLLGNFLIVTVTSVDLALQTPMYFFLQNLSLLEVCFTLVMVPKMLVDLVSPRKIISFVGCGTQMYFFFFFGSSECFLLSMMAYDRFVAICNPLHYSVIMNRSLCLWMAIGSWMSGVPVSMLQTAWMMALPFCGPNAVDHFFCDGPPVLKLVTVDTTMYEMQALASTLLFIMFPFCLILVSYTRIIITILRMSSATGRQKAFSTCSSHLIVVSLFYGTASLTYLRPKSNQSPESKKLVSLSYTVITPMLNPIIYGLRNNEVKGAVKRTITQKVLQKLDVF
Outline: as §1

OR10AD1 (Homo sapiens) = biological target: T6, OR10AD1 (Homo sapiens) (UniProt Q8NGE0)
T6 sequence (whole entry): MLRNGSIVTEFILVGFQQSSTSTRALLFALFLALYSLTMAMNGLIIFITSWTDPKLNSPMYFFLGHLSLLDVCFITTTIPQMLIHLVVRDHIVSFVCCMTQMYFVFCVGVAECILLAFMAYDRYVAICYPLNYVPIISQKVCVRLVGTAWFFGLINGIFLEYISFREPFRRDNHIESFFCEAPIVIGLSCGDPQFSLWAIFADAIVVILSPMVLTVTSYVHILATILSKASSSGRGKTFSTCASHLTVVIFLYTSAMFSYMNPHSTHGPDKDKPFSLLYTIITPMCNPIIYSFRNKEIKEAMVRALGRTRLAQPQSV
Outline: as §1

OR10AG1 (Homo sapiens) = biological target: T7, OR10AG1 (Homo sapiens) (UniProt Q8NH19)
T7 sequence (whole entry): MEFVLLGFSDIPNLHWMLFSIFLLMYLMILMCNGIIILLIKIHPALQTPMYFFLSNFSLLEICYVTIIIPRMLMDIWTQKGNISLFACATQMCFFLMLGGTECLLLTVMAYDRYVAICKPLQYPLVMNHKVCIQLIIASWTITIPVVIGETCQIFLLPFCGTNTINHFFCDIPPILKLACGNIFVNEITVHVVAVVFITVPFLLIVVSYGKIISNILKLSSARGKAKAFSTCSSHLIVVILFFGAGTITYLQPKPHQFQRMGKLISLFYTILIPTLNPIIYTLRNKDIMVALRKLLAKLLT
Outline: as §1

OR10C1 (Homo sapiens) = biological target: T8, OR10C1 (Homo sapiens) (UniProt Q96KK4)
T8 sequence (whole entry): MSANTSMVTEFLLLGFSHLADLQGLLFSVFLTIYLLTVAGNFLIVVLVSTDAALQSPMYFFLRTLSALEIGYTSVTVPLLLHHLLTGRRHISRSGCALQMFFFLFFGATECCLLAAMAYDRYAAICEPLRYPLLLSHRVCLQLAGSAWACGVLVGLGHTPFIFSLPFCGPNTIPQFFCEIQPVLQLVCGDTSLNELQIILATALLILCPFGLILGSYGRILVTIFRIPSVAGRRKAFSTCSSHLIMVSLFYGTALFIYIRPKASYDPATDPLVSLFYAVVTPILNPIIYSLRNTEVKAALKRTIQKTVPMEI
Outline: as §1

OR10D3 (Homo sapiens) = biological target: T9, OR10D3 (Homo sapiens) (UniProt Q8NH80)
T9 sequence (whole entry): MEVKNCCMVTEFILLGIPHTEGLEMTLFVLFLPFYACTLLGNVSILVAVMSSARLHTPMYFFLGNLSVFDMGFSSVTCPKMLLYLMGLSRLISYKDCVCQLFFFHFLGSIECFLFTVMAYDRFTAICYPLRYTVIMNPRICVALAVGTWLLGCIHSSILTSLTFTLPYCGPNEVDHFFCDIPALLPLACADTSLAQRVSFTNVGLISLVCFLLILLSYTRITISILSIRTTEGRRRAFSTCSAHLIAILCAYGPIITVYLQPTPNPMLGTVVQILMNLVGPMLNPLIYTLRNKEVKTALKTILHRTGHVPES
Outline: as §1

Measured: odorant receptor agonist call;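 also: active if original authors judged signal statistically different from baseline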

CCCCC(S)C(C)CO (centres undefined)
inactive: all assays above
